4 molecules from ChEMBL document CHEMBL5244203, “Thiadiazolodiazepine analogues as a new class of neuromuscular blocking agents: Synthesis, biological evaluation and molecular modeling study” (Eur J Med Chem, 2017) can be followed below.

Series [1] has as its system Gallus gallus. Description: Neuromuscular blocking activity in chicks assessed as induction of flaccid paralysis by measuring time of onset of muscle relaxation at 0.15 mmol/Kg, ip administered as single dose. The class given is functional. The gist of the method:
(§1)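 4-day-old chicks (50 g) receive a single submaximal dose i.p., taken from the rat twitch study (0.15 mmol/kg). The type of paralysis, flaccid or spastic, is noted. The onset of head drop and of complete paralysis is timed after administration. Atracurium and succinylcholine serve as positive controls.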

In series [2] the test system is Rattus norvegicus. Briefly: Neuromuscular blocking activity in Wistar rat tibialis muscle assessed as reduction in electrically-induced twitches by measuring time of onset at 100 mg/kg, ip. Type of series: functional. The method, boiled down: (§2)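 Male Wistar rats (250 g, N = 4-8 per group) anaesthetized with urethane (25% in water, 1.25 g/kg i.p.). Tracheal cannula with artificial room-air ventilation at 90 breaths/min, 20 c.c./kg. Rectal temperature held at 37 ± 1 °C. Tibialis twitch tension is expressed as % of pre-drug amplitude. Drug is given i.p. in DMSO or water, 1-100 mg/kg; ED50 and 90%-depression dose derived; mean ± S.E.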

The test system of series [3] is Rattus norvegicus. Briefly: Reversal of neuromuscular blocking activity against electrically induced twitches in Wistar rat tibialis muscle at 100 mg/kg, ip in presence of physostigmine relative to control. The class given is functional.
In series [4] the test system is Gallus gallus. Description: Neuromuscular blocking activity in ip dosed chicks assessed as induction of flaccid paralysis. Type of series: functional. The gist of the method: as §1
For series [5], the system named is Rattus norvegicus. Description: Neuromuscular blocking activity in ip dosed Wistar rat tibialis muscle assessed as reduction in electrically-induced twitches. Type of series: functional. The gist of the method:
as §2

Series [6] relates to Rattus norvegicus. Description: Neuromuscular blocking activity in Wistar rat tibialis muscle assessed as reduction in electrically-induced twitches by measuring time required for 90% blockage at 100 mg/kg, ip. The class given is functional. The gist of the method:
as §2

The test system of series [7] is Rattus norvegicus. Description: Reversal of neuromuscular blocking activity in Wistar rat tibialis muscle assessed as time of onset of reversal at 100 mg/kg, ip in presence of physostigmine. The class given is functional.
Series [8] is described as follows: Toxicity in ip dosed mouse measured for 72 hrs. Type of series: organism-based. The note with it: in vivo. The gist of the method: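 Male mice, grouped, given i.p. doses of 0.1-5 mmol/kg. Observed continuously for 6 h, then kept under observation for 72 h, with behavioural changes and deaths recorded. Percentage death per dose converted to probits to derive the LD50.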

For series [9], the system named is Gallus gallus. Description: Neuromuscular blocking activity in chicks assessed as induction of flaccid paralysis by measuring time of onset of head drop at 0.15 mmol/Kg, ip administered as single dose. Type of series: functional. The method, boiled down:
as §1

In series [10] the test system is Rattus norvegicus. Briefly: Neuromuscular blocking activity in against electrically-induced twitches in Wistar rat tibialis muscle assessed as time duration of muscle block at 100 mg/kg, ip. Type of series: functional. The method, boiled down:
as §2

The test system of series [11] is Rattus norvegicus. Description: Neuromuscular blocking activity in Wistar rat tibialis muscle assessed as reduction in tetanus stimulated muscle twitches at 100 mg/kg, ip. Type of series: functional, organism-based. The gist of the method: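 Male Wistar rats (250 g, N = 4-8 per group) anaesthetised with urethane (1.25 g/kg i.p.), tracheally cannulated and ventilated with room air at 90 breaths/min. Tibialis twitch tension recorded with body temperature kept at 37 ± 1 °C. Tetanus given at 30 Hz for 5-10 s. Drug given i.p. in DMSO or water at 1-100 mg/kg. Twitches expressed as % of pre-drug amplitude.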

For series [12], the system named is Rattus norvegicus. Briefly: Neuromuscular blocking activity in Wistar rat tibialis muscle assessed as reduction in electrically-induced twitches by measuring time required for 50% blockage at 100 mg/kg, ip. Type of series: functional. The method, boiled down:
as §2

The subject of series [13] is Rattus norvegicus. Description: Neuromuscular blocking activity in Wistar rat tibialis muscle assessed as reduction in electrically induced twitches at 100 mg/kg, ip in presence of physostigmine. The class given is functional, organism-based.
Series [14] has as its system Gallus gallus. Briefly: Neuromuscular blocking activity in chicks assessed as induction of spastic paralysis by measuring time of onset of muscle relaxation at 0.15 mmol/Kg, ip administered as single dose. Type of series: functional. The method, boiled down: as §1
Series [15] deals with Gallus gallus. Description: Neuromuscular blocking activity in ip dosed chicks assessed as induction of spastic paralysis. Type of series: functional. The gist of the method:
as §1

The source made the active and inactive calls. No cut-off for these calls is given here.

As a reminder, the ED50 is the midpoint of the dose-response relation. As usually defined, the LD50 is the dose at which mortality reaches 50%. Lower therefore signals greater toxicity. For the molecule `O=C1CCCN2N=C(c3ccc(Br)cc3)SC2=N1`, the Time in series [1] came out at 1 min; in series [2], 3 min; in [6], 10 min; in series [7] it was 1 min; in [9], 0.25 min; in series [10], 70 min. The Time in series [12] amounted to 7 min. Besides, the Activity in series [3] is 100%. In addition, the ED50 in [4] and in series [5] was 150 µmol/kg throughout. This molecule came in with an LD50 at 72 h in series [8] of 195 mg/kg. For the same molecule, the outcome in series [11] was Active.

In the case of `COc1ccc(CC2c3cc(OC)c(OC)cc3CC[N+]2(C)CCC(=O)OCCCCCOC(=O)CC[N+]2(C)CCc3cc(OC)c(OC)cc3C2Cc2ccc(OC)c(OC)c2)cc1OC.O=S(=O)([O-])c1ccccc1.O=S(=O)([O-])c1ccccc1` (configuration not stated) [ATRACURIUM BESYLATE], the Time in [1] is 10 min; in series [2], 5 min; in series [6] it was 12 min; in series [7], 2 min; in series [9], 5 min; in series [10], 30 min. The Time in series [12] was determined as 8 min. In series [3], the Activity is 100%. The ED50 in series [4] and in series [5] was 16 µmol/kg each time. For the same molecule, the result in series [11] was Active.

`O=C1CCCN2N=C(c3ccc(F)cc3)SC2=N1`: the Time in [1] stood at 15 min; in [2] it was 10 min; in [6], 28 min; in series [9], 11 min; in series [10], 110 min; in series [12] it was 18 min. Moreover, the values for the ED50 in [4] and in [5] were 300 µmol/kg and 360 µmol/kg, respectively. The outcome in series [13] was inactive. The result in [11] was Active.

Turning to `C[N+](C)(C)CCOC(=O)CCC(=O)OCC[N+](C)(C)C.[Cl-].[Cl-]` [SUCCINYLCHOLINE CHLORIDE], the Time was found to be 0.5 min in [14]; 2 min in series [2]; 5 min in series [6]; 20 min in series [10]; 3 min in series [12]. The 50% effective dose (ED50) in [5] and in series [15] was 30 µmol/kg throughout. In addition, the outcome in [13] and in series [11] was inactive.
